According to PMC12166256 (Clinical Pharmacology and Therapeutics, 2025):
Marks after values point to notes of the source that are not given here.

Columns and labels:
[1] = test system: collagen-induced arthritis mouse model; details: cited from earlier work
[2] = MAD study: plasma and urine pharmacokinetics; format: in vivo, human
Procedure, shortened: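 Healthy males got oral doses for 14 days: 100 mg once daily fasted, or 100, 200 or 300 mg twice daily fed. Plasma was drawn pre-dose and […] on Day 1, pre-dose and at 3 h on Days 4, 7 and 12, and up to 120 h after the final Day 14 morning dose. Urine was collected over 24 h at steady state. LC–MS/MS, LLOQ 2 ng/mL; non-compartmental analysis.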

[3] = MAD 24-hour urine Day 13, 100 mg BID fed
[4] = MAD 24-hour urine Day 13, 100 mg QD fasted
[5] = MAD 24-hour urine Day 13, 200 mg BID fed
[6] = MAD 24-hour urine Day 13, 300 mg BID fed
[7] = MAD Day 1 first dose, 100 mg BID fed
[8] = MAD Day 1 first dose, 100 mg QD fasted
[9] = MAD Day 1 first dose, 100 mg QD fasted, calculated by extrapolation
[10] = MAD Day 1 first dose, 200 mg BID fed
[11] = MAD Day 1 first dose, 300 mg BID fed
[12] = MAD Day 14, 100 mg BID fed, n = 6

time to steady state (90% CI) ([2]; BID dosing, fed): 5.45 (5.36–5.92) days
Fe0-24 (fraction of dose excreted unchanged in urine), mean ± SD [2, 3]: 9.41 ± 4.66%
Fe0-24, geometric mean [2, 3]: (8.18) [50] %
Fe0-24 (fraction of dose excreted unchanged in urine), mean ± SD [2, 4]: 9.07 ± 1.85%
Fe0-24, geometric mean [2, 4]: (8.91) [20] %
Fe0-24 (fraction of dose excreted unchanged in urine), mean ± SD [2, 5]: 11.9 ± 3.54%
Fe0-24, geometric mean [2, 5]: (11.4) [30] %
Fe0-24 (fraction of dose excreted unchanged in urine), mean ± SD [2, 6]: 15.6 ± 4.40%
Fe0-24, geometric mean [2, 6]: (15.0) [28] %
AUC0-12, geometric mean [2, 7]: (324) [53] ng·h/mL
AUC0-12, mean ± SD [2, 7]: 364 ± 194 ng·h/mL
C av, geometric mean [2, 7]: (27.0) [53] ng/mL
C av, mean ± SD [2, 7]: 30.4 ± 16.2 ng/mL
C max, geometric mean [2, 7]: (38.1) [50] ng/mL
C max, mean ± SD [2, 7]: 42.6 ± 21.2 ng/mL
t max, median (min, max) [2, 7]: 6.00 (2.00, 8.00) h
AUC0-12, geometric mean [2, 8]: (527) [35] ng·h/mL
AUC0-12, mean ± SD [2, 8]: 559 ± 194 ng·h/mL
C av, geometric mean [2, 8]: (28.1) [32] ng/mL
C av, mean ± SD [2, 8]: 29.5 ± 9.33 ng/mL
C max, geometric mean [2, 8]: (83.1) [38] ng/mL
C max, mean ± SD [2, 8]: 88.6 ± 34.0 ng/mL
t max, median (min, max) [2, 8]: 3.00 (3.00, 3.00) h
AUC0-24, geometric mean [2, 9]: 674 ng·h/mL
AUC0-24, mean ± SD [2, 9]: 708 ± 224 ng·h/mL
AUC0-12, geometric mean [2, 10]: (1,080) [31] ng·h/mL
AUC0-12, mean ± SD [2, 10]: 1,130 ± 354 ng·h/mL
C av, geometric mean [2, 10]: (90.3) [31] ng/mL
C av, mean ± SD [2, 10]: 94.5 ± 29.5 ng/mL
C max, geometric mean [2, 10]: (132) [32] ng/mL
C max, mean ± SD [2, 10]: 139 ± 43.9 ng/mL
t max, median (min, max) [2, 10]: 5.00 (2.00, 6.00) h
AUC0-12, geometric mean [2, 11]: (2,180) [32] ng·h/mL
AUC0-12, mean ± SD [2, 11]: 2,280 ± 725 ng·h/mL
C av, geometric mean [2, 11]: (182) [32] ng/mL
C av, mean ± SD [2, 11]: 190 ± 60.4 ng/mL
C max, geometric mean [2, 11]: (268) [31] ng/mL
C max, mean ± SD [2, 11]: 278 ± 85.4 ng/mL
t max, median (min, max) [2, 11]: 4.00 (3.00, 6.00) h
AUC0-tau, geometric mean ([2]; MAD Day 14, 100 mg BID fed): (1,690) [48] ng·h/mL
AUC0-tau, mean ± SD ([2]; MAD Day 14, 100 mg BID fed): 1,860 ± 892 ng·h/mL
C av, geometric mean ([2]; MAD Day 14, 100 mg BID fed): (141) [48] ng/mL
C av, mean ± SD ([2]; MAD Day 14, 100 mg BID fed): 155 ± 74.4 ng/mL
C max, geometric mean ([2]; MAD Day 14, 100 mg BID fed): (173) [46] ng/mL
C max, mean ± SD ([2]; MAD Day 14, 100 mg BID fed): 189 ± 86.3 ng/mL
C trough, geometric mean ([2]; MAD Day 14, 100 mg BID fed): (122) [52] ng/mL
C trough, mean ± SD ([2]; MAD Day 14, 100 mg BID fed): 136 ± 70.8 ng/mL
CLss/F, geometric mean ([2]; MAD Day 14, 100 mg BID fed): (59.1) [44] L/h
CLss/F, mean ± SD ([2]; MAD Day 14, 100 mg BID fed): 64.6 ± 28.2 L/h
FLrel (relative fluctuation), geometric mean ([2]; MAD Day 14, 100 mg BID fed): (46.1) [20] %
R ac (accumulation ratio), mean ± SD ([2]; MAD Day 14, 100 mg BID fed): 5.46 ± 0.951
R ac Cmax (accumulation ratio based on C max), mean ± SD ([2]; MAD Day 14, 100 mg BID fed): 4.77 ± 0.730
R ac, geometric mean ([2]; MAD Day 14, 100 mg BID fed): (5.38) [17]
V z/F, geometric mean ([2]; MAD Day 14, 100 mg BID fed): (2,250) [51] L
t max, median (min, max) ([2]; MAD Day 14, 100 mg BID fed): 3.00 (1.00, 4.00) h
t 1/2z, geometric mean [2, 12]: (23.6) [13] h
t 1/2z, mean ± SD [2, 12]: 23.8 ± 3.18 ^g h
AUC0-tau, geometric mean ([2]; MAD Day 14, 100 mg QD fasted): (1,680) [27] ng·h/mL
AUC0-tau, mean ± SD ([2]; MAD Day 14, 100 mg QD fasted): 1,750 ± 471 ng·h/mL
C av, geometric mean ([2]; MAD Day 14, 100 mg QD fasted): (70.0) [27] ng/mL
C av, mean ± SD ([2]; MAD Day 14, 100 mg QD fasted): 72.9 ± 19.6 ng/mL
SMILES: CN1C(=O)c2cccc(OC(F)F)c2[C@H]2C[C@@H]1c1nc3ccc(-c4cnc(C5(N)CCC5)nc4)cc3n12 [Balinatunfib]
average free efficacious exposure in mice ([1]; collagen-induced arthritis mouse model): 24 nM
efficacy in collagen-induced arthritis mouse model ([1]; in vivo): antibody‐like efficacy
